Screens deposited in PubChem by The Scripps Research Institute Molecular Screening Center.
ABHD4 inh = inhibitors of mouse ABHD4 | Q8VD66 | purified mABHD4, FP-Rh probe fluorescence polarization | inhibition, % at 8.92 µM | hit rate 0.54% among 370,000 | AID 720543;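 active = inhibition exceeding the mean over every tested compound plus 3 SD, cut at about 30% in these data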
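Doses – 8.92 µM, single dose · Material – wild-type mouse ABHD4 protein · Replication – single well per compound (singlicate) · Measure – percent inhibition of probe binding, normalized to plate controls · Schedule – 45 min compound pre-incubation plus 60 min probe step, 25 °C · Detection – fluorescence polarization with parallel and perpendicular emission, 525/598 nm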
DAGLB inhibitor = diacylglycerol lipase beta (human) inhibition; AID 504411; inhibition, % at 5.17 µM; HEK293T DAGLB membrane lysate, EnzChek fluorogenic substrate; Q8NCG7; hit rate 0.059% among 340,000; in the data active = inhibition above about 34%
HTRA1 inhibitor = inhibitors of human serine peptidase HTRA1 | hit rate 0.5% among 340,000 | Q92743 | recombinant HTRA1, FP-rhodamine activity-based probe, fluorescence polarization | inhibition, % at 5.96 µM; in the data active = inhibition above about 36%
Target sequence (Q92743 whole entry, looked up): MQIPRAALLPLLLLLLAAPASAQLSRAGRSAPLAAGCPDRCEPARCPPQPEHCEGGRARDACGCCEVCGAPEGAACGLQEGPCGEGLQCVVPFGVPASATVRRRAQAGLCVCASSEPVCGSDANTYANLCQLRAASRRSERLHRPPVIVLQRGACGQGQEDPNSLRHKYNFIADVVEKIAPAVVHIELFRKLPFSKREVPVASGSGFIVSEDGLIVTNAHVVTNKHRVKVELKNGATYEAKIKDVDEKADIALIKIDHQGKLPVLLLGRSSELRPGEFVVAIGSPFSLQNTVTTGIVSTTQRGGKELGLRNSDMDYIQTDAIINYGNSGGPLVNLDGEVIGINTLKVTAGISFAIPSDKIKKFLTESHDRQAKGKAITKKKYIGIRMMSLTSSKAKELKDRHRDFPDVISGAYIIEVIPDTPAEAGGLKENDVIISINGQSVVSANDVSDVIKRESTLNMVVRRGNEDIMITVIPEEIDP
rCAG RNA binder = r(CAG) repeat RNA binding. inhibition, % at 3 µM. TO-PRO-1 dye displacement fluorescence. hit rate 1.3% among 370,000;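 active = inhibition above the plate cutoff, the mean of all test compounds on that plate plus 3 SD, cut at about 35% in these data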;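 also: higher means more dye released from RNA so lower well fluorescence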
PRMT1 FP inh = blocks human protein arginine methyltransferase 1. recombinant PRMT1, activity-based probe fluorescence polarization. inhibition, % at 2.79 µM. hit rate 1.3% among 370,000. AID 652257;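 active = inhibition above about 21% made by adding two undisclosed values, limit read from the data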
LEDGF integ inh = blocks HIV-1 LEDGF/p75-dependent DNA integration; inhibition, % at 3.7 µM; AID 743269; TR-FRET IN-LEDGF/p75 DNA integration, Eu/Cy5; hit rate 0.64% among 370,000;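 active = inhibition above the screen-wide mean plus 3 SD, cut at about 13% in these data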;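 also: signal is the Cy5 over europium emission ratio at 671 and 618 nm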
PRMT1 inh conf = confirmation of human PRMT1 inhibitors | shares compounds with PRMT1 FP inh | recombinant His-PRMT1, activity-based probe fluorescence polarization | inhibition, % at 2.79 µM | hit rate 42% among 3,300 | AID 687036;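 active = mean inhibition across replicates above the hit cutoff derived for the earlier primary screen, cut at about 22% in these data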
Hits are given with their value; 0 = inactive; - = no result shown. In the library only some 3.2% were active in any assay of this set; here they are far more common.

SMILES	ABHD4 inh	DAGLB inhibitor	HTRA1 inhibitor	rCAG RNA binder	PRMT1 FP inh	LEDGF integ inh	PRMT1 inh conf
COC(=O)[C@]12C[C@H](CC(=O)NCCCN3CCCC3=O)C(=O)N(Cc3ccco3)C1=C[C@H](C(C)(C)C)O[C@@H]2C	0	-	-	0	0	0	-
CC(C)n1cc(/C=C/c2cc[n+](C)cc2)c2ccccc21	0	0	0	0	30.6	0	0
O=C(NN1C(=O)C2C3C=CC(O3)C2C1=O)c1cccc(O)c1 (configuration not stated)	0	0	0	0	54.2	0	0
Cc1cc(NS(=O)(=O)c2ccc(NC(=O)/C=C/c3ccccc3)cc2)no1	0	0	0	0	0	0	-
CC1=C(C(=O)N(C)C)CC(CC(=O)NC2CCCC2)C(=O)N1Cc1ccccc1 (configuration not stated)	0	0	0	0	0	0	-
CCCC(CCC)=NNc1ccc(S(=O)(=O)Nc2ccccc2OC)cc1[N+](=O)[O-]	0	0	0	0	0	0	-
CC(=O)OCCNc1cc(Sc2nc3ccccc3[nH]2)c2nonc2c1[N+](=O)[O-]	0	0	0	0	92	0	52
CC12CCC(C(=O)N(CSC(=S)N/N=C\c3ccccc3O)C1=O)C2(C)C (configuration not stated)	0	0	0	0	25	0	0
OC1(c2ccc(F)cc2)CCN(Cc2ccccc2)C1 (configuration not stated)	0	0	0	0	0	0	-
CCc1cc2c(SCC(=O)N(CC)c3c(N)n(Cc4ccccc4)c(=O)[nH]c3=O)ncnc2s1	0	0	0	0	0	0	-
N#CCc1c(C#N)c(N)nc(N2CCOCC2)c1C#N	0	0	0	0	38.3	0	0
Brc1ccc2oc(-c3ccn[nH]3)cc2c1	0	-	-	0	0	0	-
COc1ccc(NC(=O)c2cccc(-c3ccc(O)cc3)c2)cn1	0	0	0	0	41.4	0	0
CCOC(=O)c1c(N)sc(C(N)=O)c1C	0	0	0	0	0	0	-
CCN1C(=O)CC(n2c(C)nc3ccccc32)C1=O (configuration not stated)	0	0	0	0	0	0	-
CNC(=S)N(Cc1cccs1)Cc1cc2cc(OC)c(OC)cc2[nH]c1=O	0	0	0	0	0	0	-
CC(Oc1ccccc1)C(=O)Nc1cc(Cl)ccc1-n1cncn1 (configuration not stated)	0	0	0	0	0	0	-
CCCN1CN=C(NS(=O)(=O)c2ccc(C)cc2)NC1	0	0	0	0	0	0	-
Oc1c(/C=N/c2ccccn2)sc2ccccc12	0	0	0	0	25.1	0	0
COCCN(C(=O)c1csnn1)C(C(=O)NC1CCCCC1)c1sccc1C (configuration not stated)	0	0	0	0	0	0	-
CCOC(=O)CNC(=O)Cn1cnc2c(cnn2-c2ccc(C)cc2)c1=O	0	0	0	0	76.1	0	0
Oc1ccc(CNc2ccccc2Br)c2cccnc12	0	-	-	-	32	0	0
CN(C)c1ccc(/C=N\NC(=S)SCN2C(=O)C3CCC(C)(C2=O)C3(C)C)cc1 (configuration not stated)	0	0	0	0	43	0	0
O=C(COC(=O)c1ccc2ncsc2c1)Nc1cccc(Cl)c1	0	0	0	0	33.1	0	0
COC(=O)[C@H](CCSC)NC(=O)Nc1ccc(S(N)(=O)=O)cc1	0	0	0	0	0	0	-
c1ccc2[nH]c3cc4ncnc4cc3nc2c1	0	0	0	0	59.5	0	61.4
O=C(Nc1ccccn1)c1ccc(S(=O)(=O)N2CCCCC2)cc1	0	0	0	0	0	0	-
O=C(CSC1=NCCS1)NC(c1ccccc1)c1ccccc1	0	0	0	0	57.6	0	66.0
CCCCN(C(C)=O)c1c(N)n(CCC)c(=O)n(CC(=O)Nc2cc(Cl)cc(Cl)c2)c1=O	0	0	0	0	0	0	-
